From ChEMBL document CHEMBL5120935, “Synthesis, Anti-Plasmodial Activities, and Mechanistic Insights of 4-Aminoquinoline-Triazolopyrimidine Hybrids” (ACS Med Chem Lett, 2022) come the findings set out here.

As usually defined, the IC50 is the concentration needed to halve the response being measured.

Data set [1] has as its system Plasmodium falciparum. As to the kind of experiment: Antiplasmodial activity against CQ-resistance Plasmodium falciparum W2 infected in A+ human blood assessed as reduction in parasite growth measured after 72 hrs by HRP2 ELISA. It counts as functional, organism-based. Put shortly: (§1)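 IC50s against P. falciparum chloroquine-susceptible 3D7 and chloroquine-resistant W2 strains, each tested separately. Values are the mean and standard deviation of 6 to 9 independent experiments.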
(In general: In an ELISA, binding on a coated surface is turned into a signal by an enzyme label.)

In data set [2] the test system is Plasmodium falciparum. As to the kind of experiment: Antiplasmodial activity against CQ-susceptible Plasmodium falciparum 3D7 infected in A+ human blood assessed as reduction in parasite growth measured after 72 hrs by HRP2 ELISA. In kind it is functional, organism-based. Conditions: 3D7, Blood. The procedure, abridged: as §1
Data set [3] in a line: Resistance index, ratio of IC50 for antiplasmodial activity against CQ-resistance Plasmodium falciparum W2 infected in A+ human blood to IC50 for antiplasmodial activity against CQ-susceptible Plasmodium falciparum 3D7 infected in A+ human blood. In kind it is functional. Put shortly:
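Resistance index calculated as IC50 against W2 divided by IC50 against 3D7, using the in vitro antiplasmodial IC50s measured for each strain.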

Data set [4] in a line: Cytotoxicity against African green monkey Vero cells. In kind it is toxicity, cell-based. Conditions: African green monkey (Chlorocebus sabaeus).
Data set [5] is described as follows: Selectivity index, ratio of IC50 for cytotoxicity against African green monkey Vero cells to IC50 for antiplasmodial activity against CQ-resistance Plasmodium falciparum W2 infected in A+ human blood assessed as reduction in parasite growth measured after 72 hrs by HRP2 ELISA. In kind it is toxicity, cell-based. The conditions noted are these: read-out: Selectivity Index. The procedure, abridged: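 Selectivity index calculated as the IC50 for cytotoxicity on Vero cells divided by the antiplasmodial IC50 against the W2 strain.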

A short description of data set [6]: Selectivity index, ratio of IC50 for cytotoxicity against African green monkey Vero cells to IC50 for antiplasmodial activity against CQ-susceptible Plasmodium falciparum 3D7 infected in A+ human blood assessed as reduction in parasite growth measured after 72 hrs by HRP2 ELISA. It counts as toxicity, cell-based. The conditions noted are these: read-out: Selectivity Index. The procedure, abridged:
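Selectivity index calculated as the IC50 for cytotoxicity on Vero cells divided by the antiplasmodial IC50 against the 3D7 strain.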

`Cc1cc(NCCCCCCCCNc2ccnc3cc(Cl)ccc23)n2ncnc2n1`: the values for the IC50 (with Plasmodium falciparum [1]; with Plasmodium falciparum [2]; in data set [4]) were 0.2 µM, 0.17 µM and 351 µM, respectively. Besides, the “Ratio IC50” value in data set [3] was determined as 1.18. Besides, the selectivity ratio at 72 h came out at 1750 in data set [5] and 2060 in data set [6].

In the case of `Cc1cc(NCCCCCCNc2ccnc3cc(Cl)ccc23)n2ncnc2n1`, the results for the IC50 (in the data set on Plasmodium falciparum [1]; in the data set on Plasmodium falciparum [2]; in data set [4]) were 0.28 µM, 0.3 µM and 311 µM, respectively. For the same compound, in data set [3], the “Ratio IC50” value is recorded as 0.93. The values for the selectivity ratio at 72 h in data set [5] and in data set [6] were 1110 and 1040, respectively.

For `Cc1cc(NCCNc2cc(C)nc3ncnn23)n2ncnc2n1`, the results for the IC50 in the data set with Plasmodium falciparum [1] and in the data set on Plasmodium falciparum [2] were 53.8 µM and 52.2 µM, respectively. The “Ratio IC50” value in data set [3] worked out at 1.03.

Consider `Cc1cc(NCCCCCCNc2cc(C)nc3ncnn23)n2ncnc2n1`, for which the IC50 in the data set with Plasmodium falciparum [1] stood at 11.3 µM; with Plasmodium falciparum [2], 11.6 µM. The “Ratio IC50” value in data set [3] came out at 0.97.

Take `Cc1cc(NCCCCNc2cc(C)nc3ncnn23)n2ncnc2n1`: the IC50 in the data set on Plasmodium falciparum [1] is 11.8 µM; with Plasmodium falciparum [2] it was 12.5 µM. Moreover, the “Ratio IC50” value in data set [3] is on record as 0.94.

As to `Cc1cc(NCCCNc2ccnc3cc(Cl)ccc23)n2ncnc2n1`, the values for the IC50 (with Plasmodium falciparum [1]; with Plasmodium falciparum [2]; in data set [4]) were 0.49 µM, 0.62 µM and 181 µM, respectively. Further, the “Ratio IC50” value in data set [3] was found to be 0.79. Further, the selectivity ratio at 72 h in data set [5] is 369; in data set [6] it was 291.

For the compound `Cc1cc(NCCNc2ccnc3cc(Cl)ccc23)n2ncnc2n1`, the IC50 with Plasmodium falciparum [1] was determined as 10.8 µM; with Plasmodium falciparum [2], 9 µM. Further, in data set [3], the “Ratio IC50” value came to 1.2.

For the compound `Cc1cc(NCCCCCCCCNc2cc(C)nc3ncnn23)n2ncnc2n1`, the IC50 in the data set with Plasmodium falciparum [1] was 49.4 µM; with Plasmodium falciparum [2] it was 45.8 µM. For the same compound, the “Ratio IC50” value in data set [3] was 1.08.

For the compound `Cc1cc(N2CCN(c3ccnc4cc(Cl)ccc34)CC2)n2ncnc2n1`, the IC50 was 12.9 µM in the data set on Plasmodium falciparum [1] and 12.6 µM in the data set on Plasmodium falciparum [2]. Also, in data set [3], the “Ratio IC50” value was found to be 1.02.

Consider `Cc1cc(NCCCNc2cc(C)nc3ncnn23)n2ncnc2n1`, for which the IC50 in the data set with Plasmodium falciparum [1] was determined as 49.1 µM; in the data set on Plasmodium falciparum [2], 47.3 µM. Further, the “Ratio IC50” value in data set [3] was 1.03.

As for `Cc1cc(NCCCCNc2ccnc3cc(Cl)ccc23)n2ncnc2n1`, the figures for the IC50 (with Plasmodium falciparum [1]; with Plasmodium falciparum [2]; in data set [4]) were 0.42 µM, 0.27 µM and 250 µM, respectively. For the same compound, the “Ratio IC50” value in data set [3] came to 1.56. The figures for the selectivity ratio at 72 h in data set [5] and in data set [6] were 596 and 927, respectively.
